Bioassay records deposited in PubChem BioAssay by Broad Institute.
PAX8 inh HTS = inhibitors of PAX8 transcriptional activity in RMG-I cells; RMG-I TPO-luciferase reporter, SteadyGlo, 24 h; inhibition, % at 12.6 µM; hit rate 1.2% among 360,000;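 active = mean replicate inhibition at least 60% with every replicate also reaching 60%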;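 also: luciferase light reporting Pax8 driven TPO promoter activity; plate controls were median of neutral control wells for no effect and mitoxantrone controls for full effect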
AF4-AF9 inh = blocks AF4 peptide binding to human AF9. P42568. AlphaScreen, biotin-AF4 peptide binding to FLAG-AF9. inhibition, % at 10 µM. hit rate 0.47% among 350,000. AID 651704;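 active = every replicate reaching a set inhibition limit, whatever the replicate mean, cut at about 25% in these data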;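 also: 0% = plate neutral control median and 100% = total signal loss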
Target sequence (P42568 whole entry, looked up): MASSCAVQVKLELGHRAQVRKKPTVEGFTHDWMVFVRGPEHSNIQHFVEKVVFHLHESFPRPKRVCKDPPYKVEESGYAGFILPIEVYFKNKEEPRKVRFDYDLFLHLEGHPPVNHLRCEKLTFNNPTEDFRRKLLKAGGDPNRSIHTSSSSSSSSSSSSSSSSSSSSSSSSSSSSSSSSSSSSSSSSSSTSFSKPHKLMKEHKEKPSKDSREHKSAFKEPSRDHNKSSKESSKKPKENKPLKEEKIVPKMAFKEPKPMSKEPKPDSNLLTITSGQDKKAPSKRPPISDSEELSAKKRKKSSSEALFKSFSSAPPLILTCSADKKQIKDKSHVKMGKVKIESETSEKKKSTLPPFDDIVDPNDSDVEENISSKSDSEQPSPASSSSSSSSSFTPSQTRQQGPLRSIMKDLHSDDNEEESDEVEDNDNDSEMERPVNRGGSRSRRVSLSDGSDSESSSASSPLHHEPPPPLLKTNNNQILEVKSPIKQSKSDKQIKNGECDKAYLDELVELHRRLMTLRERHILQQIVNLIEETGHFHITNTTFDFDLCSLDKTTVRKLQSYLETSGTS
HIV Env fusion = blocks HIV Env-driven cell-cell fusion; inhibition, % at 12.3 µM; HeLa-JRFL Env/CEM21 cell fusion, luciferase; hit rate 1.1% among 360,000;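 active = mean replicate inhibition score of at least 50 and every replicate individually at or above 50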;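 also: 0% = plate neutral controls and 100% = maraviroc near 300 nM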
Glyco luc inh = N-linked glycosylation inhibition | D54 ERlucT glycosylation luciferase reporter, 24 h; percent of 100 nM tunicamycin response | reporter increase, % at 12.5 µM | hit rate 0.23% among 360,000;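 active = mean luciferase reporter signal, scaled so untreated is 0 and the glycosylation-blocking control 100, at or above a set limit in every replicate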;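 also: luciferase carries N-glycosylation sites so blocking glycosylation raises the light; 0% = median of neutral control wells and 100% = median of 100 nM tunicamycin wells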
EWS-Fli block = blocks EWS/Fli oncoprotein-driven transcription; A673 NR0B1-luciferase reporter, viability-normalised; hit rate 0.67% among 350,000; inhibition, % at 12.6 µM; AID 651661;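 active = mean inhibition of at least 50% after viability correction, with every replicate also passing that limit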;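 also: firefly luciferase signal divided by Alamar Blue viability fluorescence both relative to DMSO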
FN deposit inh = fibronectin deposition inhibition; AH1F fibroblasts, Alexa488-fibronectin deposition fluorescence, overnight; inhibition, % at 12.6 µM; hit rate 0.086% among 350,000;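 active = mean inhibition across replicates of 30% or more, regardless of how many single replicates reach that level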;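 also: positive control wells lacked labelled fibronectin entirely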
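Assay system: AH1F fibroblasts assembling fluorescent fibronectin matrix; Amount: 10000 AH1F cells per well; Buffer or medium: DMEM, 2% serum; Probe or stimulus: Alexa488-fibronectin, 24 nM final in well; Doses: single compound dose, delivered by pin transfer; Incubation: 1 h adhesion, overnight exposure; Measured by: fluorescence 485/525 nm; Read-out: fibronectin deposition inhibition.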
An asterisk follows results filed as active; [ ] = dose if it differs, or a comment. Sampled rows, rich in hits. Any-hit rate of the full collection: about 2.5%.

`C[C@@H]1CCCCO[C@H](CN(C)Cc2ccc(C(F)(F)F)cc2)[C@H](C)CN([C@H](C)CO)C(=O)c2cc(NS(=O)(=O)c3cccs3)ccc2O1` gave PAX8 inh HTS 99*, AF4-AF9 inh 1, HIV Env fusion 60*[16.7 µM] and EWS-Fli block 19.
O=C(Nc1nc2cc3c(cc2s1)OCCO3)c1ccco1 was read as AF4-AF9 inh 0, HIV Env fusion 58*, Glyco luc inh -23, EWS-Fli block 87* and FN deposit inh -9.
Screening Cc1noc(C)c1NC(=O)NCC[C@H]1CC[C@H](NC(=O)c2ccccc2)[C@H](CO)O1 returned PAX8 inh HTS -5, AF4-AF9 inh 3, HIV Env fusion 3[16.7 µM] and EWS-Fli block 1.
`C[C@@H]1CCCCO[C@@H](CN(C)Cc2ccc(C(F)(F)F)cc2)[C@H](C)CN([C@H](C)CO)C(=O)c2cc(NC(=O)CCCN(C)C)ccc2O1` gave AF4-AF9 inh 10, HIV Env fusion -3[16.7 µM] and EWS-Fli block 12.
O=C(N/N=C\c1ccc([N+](=O)[O-])s1)c1cncc(Br)c1 was read as PAX8 inh HTS 86*, AF4-AF9 inh 1, HIV Env fusion 104*, Glyco luc inh -21, EWS-Fli block -6 and FN deposit inh 14.
Screening C[C@@H]1CN([C@@H](C)CO)S(=O)(=O)c2ccc(-c3ccccc3)cc2O[C@H]1CN(C)Cc1cccnc1 returned PAX8 inh HTS inconclusive, HIV Env fusion 32[16.7 µM], EWS-Fli block 67* and FN deposit inh -6.
Screening C[C@H](CO)N1C[C@H](C)[C@@H](CN(C)Cc2ccccc2)Oc2ccc(NC(=O)C3CC3)cc2C1=O returned PAX8 inh HTS -8, AF4-AF9 inh 0 and EWS-Fli block -2.
C#CCN(CC=C(C)C)[C@H](CO)c1ccccc1 was read as PAX8 inh HTS -6, AF4-AF9 inh -1, HIV Env fusion -16[16.7 µM] and EWS-Fli block -5.
Cc1ccc(Cl)cc1N1CCN(C(=O)c2cn(C)c(=O)c3c2c2ccccc2n3C)CC1 was read as AF4-AF9 inh 14, Glyco luc inh 16 and EWS-Fli block 54*.
For COC(=O)c1ccsc1NC(=O)CS(=O)(=O)c1ccccc1 the results were PAX8 inh HTS -11, AF4-AF9 inh -17, HIV Env fusion -11, Glyco luc inh 0, EWS-Fli block 6 and FN deposit inh 3.
COc1ccc(/C=C/C(=O)C(C(N)=O)=C2SCCS2)cc1 was read as PAX8 inh HTS -46, AF4-AF9 inh 0, HIV Env fusion -8, Glyco luc inh -10, EWS-Fli block -51 and FN deposit inh 1.
Screening Cc1noc(C)c1NC(=O)Nc1ccc2c(c1)C(=O)N([C@@H](C)CO)C[C@H](C)[C@@H](CN(C)C)OCCCC[C@@H](C)O2 returned PAX8 inh HTS -10, AF4-AF9 inh -5, HIV Env fusion 21[16.7 µM] and EWS-Fli block -8.
For C[C@H](CO)N1C[C@H](C)[C@H](CN(C)Cc2ccc(C(=O)Nc3ccccc3N)cc2)OCCCC[C@H](C)Oc2ccc(N(C)C)cc2C1=O the results were PAX8 inh HTS -19, HIV Env fusion 21[16.7 µM] and EWS-Fli block 9.
`COc1ccc(C=O)cc1COc1ccc([N+](=O)[O-])c(C)c1` gave PAX8 inh HTS 3, AF4-AF9 inh 0, HIV Env fusion -12, Glyco luc inh 2, EWS-Fli block 1 and FN deposit inh 0.
COc1ccc(S(=O)(=O)N(C)C[C@H]2Oc3cc(C4=CCCC4)ccc3S(=O)(=O)N([C@H](C)CO)C[C@@H]2C)cc1 was read as AF4-AF9 inh 1, HIV Env fusion -18[16.7 µM], EWS-Fli block 35 and FN deposit inh 9.
For COc1ccc(NC(=O)C2Cc3c(-c4ccccc4Oc4ccccc4)ccnc3O2)cc1OC (stereo not drawn) the results were PAX8 inh HTS 30, AF4-AF9 inh 4, HIV Env fusion 67*, Glyco luc inh -5, EWS-Fli block 17 and FN deposit inh 0.
`NNc1ncnc2scc(-c3ccc(Cl)cc3)c12` gave PAX8 inh HTS 14, AF4-AF9 inh 3, HIV Env fusion -47, Glyco luc inh -1, EWS-Fli block 19 and FN deposit inh -9.
CCN1CCN(C2=C(NS(=O)(=O)c3ccc(C)cc3)C(=O)c3ccccc3C2=O)CC1 was read as PAX8 inh HTS 20, AF4-AF9 inh 14, HIV Env fusion -2, Glyco luc inh -3 and FN deposit inh -4.
`Cn1c(-c2ccc(Cl)cc2)ccc(C#N)c1=O` gave HIV Env fusion 75* and Glyco luc inh 2.
`CC(Nc1nc(-c2ccc(F)cc2)cs1)c1nc2cc(C(F)(F)F)ccc2n1CCCO` (stereo not drawn) gave PAX8 inh HTS 13, AF4-AF9 inh -3, HIV Env fusion 75*, Glyco luc inh 1, EWS-Fli block 0 and FN deposit inh 3.
`Cc1ccc(Cl)cc1NC(=O)COC(=O)c1ccccc1O` gave PAX8 inh HTS 10, AF4-AF9 inh 6, HIV Env fusion -19, Glyco luc inh 2, EWS-Fli block -18 and FN deposit inh 4.
Screening COc1ccc(NC(=O)C[C@H]2C(=O)N(c3ccc(OC)cc3)C[C@@H]2C)cc1 returned PAX8 inh HTS 101*, AF4-AF9 inh -1, HIV Env fusion 4, Glyco luc inh 0, EWS-Fli block 0 and FN deposit inh 22.
Screening COCCNC(=O)C[C@H]1C[C@@H]2c3cc(NS(=O)(=O)c4ccccc4)ccc3O[C@@H]2[C@H](CO)O1 returned PAX8 inh HTS -13, AF4-AF9 inh -1, HIV Env fusion -8[16.7 µM] and EWS-Fli block -7.
Screening COc1ccccc1-c1cc(NC=O)c2ncc(-c3cccc(C(C)=O)c3)n2c1 returned AF4-AF9 inh -8, HIV Env fusion 67*, Glyco luc inh inconclusive, EWS-Fli block 40 and FN deposit inh 5.
For O=S(=O)(c1ccccc1)c1cnn(-c2ccccc2)c1-c1ccc(Cl)cc1 the results were PAX8 inh HTS 15, HIV Env fusion -1, Glyco luc inh -5 and FN deposit inh 17.
`C[C@@H]1CCCCO[C@@H](CN(C)Cc2ccc(Cl)c(Cl)c2)[C@H](C)CN([C@H](C)CO)C(=O)c2cc(NC(=O)NC3CCCCC3)ccc2O1` gave PAX8 inh HTS 65*, AF4-AF9 inh 2, HIV Env fusion 72*[16.7 µM] and EWS-Fli block -13.
O=C1C=CC2C3C(=O)N(c4ccccc4)C(=O)C3C1N2Cc1ccccc1 (stereo not drawn) was read as PAX8 inh HTS 8, AF4-AF9 inh 1, HIV Env fusion -239, Glyco luc inh -19 and EWS-Fli block 60*.
Screening COc1ccc(N(CC(=O)Nc2cccc(N(C)S(C)(=O)=O)c2)S(C)(=O)=O)cc1OC returned AF4-AF9 inh -10, Glyco luc inh 2 and EWS-Fli block 11.
For CN(C)C(=O)c1cccc(-c2ccccc2[C@H]2[C@@H](CO)N(C(=O)C3CCCC3)[C@H]2C#N)c1 the results were AF4-AF9 inh 1, EWS-Fli block 13 and FN deposit inh -2.
Cc1ccccc1Cn1c(C(=O)OC(C)C)cc2c1ccn2C was read as PAX8 inh HTS 14, HIV Env fusion 54*, Glyco luc inh -3 and FN deposit inh -4.
